In BindingDB's records for doi:10.1021/acs.jmedchem.9b01547 (University of Oxford, 2020) one finds EC50 data, which are given here for three compounds.

The target of assay [1] is T1, Utrophin (Homo sapiens, UniProt P46939). The experiment in a line: Activation of human utrophin-1 in iDMD cells by HTRF assay. The essentials:
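HTRF quantification of human utrophin protein in lysates of treated iDMD cells, read at 620 and 665 nm emission; top concentration 10 μM. EC50 by non-linear regression curve fit from 2 biological replicates, each with 3 technical replicates.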
On the technique in general: In TR-FRET formats the signal depends on donor and acceptor labels being close together.

Assay [2] has as its target T1, Utrophin. Description: Activation of human utrophin-1 in mouse mdx myoblasts by H2K-mdx utrnA-luc assay. The essentials: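 Firefly luciferase reporter gene assay in H2K-mdx utrnA-luc cells (mouse mdx myoblasts carrying a human muscle-specific utrophin A promoter). EC50 from non-linear regression curve fit of 2 biological replicates, 3 technical replicates each.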

Each structure is given as a SMILES string. pEC50: −log10 of the molar value.

T1 sequence (P46939 whole entry): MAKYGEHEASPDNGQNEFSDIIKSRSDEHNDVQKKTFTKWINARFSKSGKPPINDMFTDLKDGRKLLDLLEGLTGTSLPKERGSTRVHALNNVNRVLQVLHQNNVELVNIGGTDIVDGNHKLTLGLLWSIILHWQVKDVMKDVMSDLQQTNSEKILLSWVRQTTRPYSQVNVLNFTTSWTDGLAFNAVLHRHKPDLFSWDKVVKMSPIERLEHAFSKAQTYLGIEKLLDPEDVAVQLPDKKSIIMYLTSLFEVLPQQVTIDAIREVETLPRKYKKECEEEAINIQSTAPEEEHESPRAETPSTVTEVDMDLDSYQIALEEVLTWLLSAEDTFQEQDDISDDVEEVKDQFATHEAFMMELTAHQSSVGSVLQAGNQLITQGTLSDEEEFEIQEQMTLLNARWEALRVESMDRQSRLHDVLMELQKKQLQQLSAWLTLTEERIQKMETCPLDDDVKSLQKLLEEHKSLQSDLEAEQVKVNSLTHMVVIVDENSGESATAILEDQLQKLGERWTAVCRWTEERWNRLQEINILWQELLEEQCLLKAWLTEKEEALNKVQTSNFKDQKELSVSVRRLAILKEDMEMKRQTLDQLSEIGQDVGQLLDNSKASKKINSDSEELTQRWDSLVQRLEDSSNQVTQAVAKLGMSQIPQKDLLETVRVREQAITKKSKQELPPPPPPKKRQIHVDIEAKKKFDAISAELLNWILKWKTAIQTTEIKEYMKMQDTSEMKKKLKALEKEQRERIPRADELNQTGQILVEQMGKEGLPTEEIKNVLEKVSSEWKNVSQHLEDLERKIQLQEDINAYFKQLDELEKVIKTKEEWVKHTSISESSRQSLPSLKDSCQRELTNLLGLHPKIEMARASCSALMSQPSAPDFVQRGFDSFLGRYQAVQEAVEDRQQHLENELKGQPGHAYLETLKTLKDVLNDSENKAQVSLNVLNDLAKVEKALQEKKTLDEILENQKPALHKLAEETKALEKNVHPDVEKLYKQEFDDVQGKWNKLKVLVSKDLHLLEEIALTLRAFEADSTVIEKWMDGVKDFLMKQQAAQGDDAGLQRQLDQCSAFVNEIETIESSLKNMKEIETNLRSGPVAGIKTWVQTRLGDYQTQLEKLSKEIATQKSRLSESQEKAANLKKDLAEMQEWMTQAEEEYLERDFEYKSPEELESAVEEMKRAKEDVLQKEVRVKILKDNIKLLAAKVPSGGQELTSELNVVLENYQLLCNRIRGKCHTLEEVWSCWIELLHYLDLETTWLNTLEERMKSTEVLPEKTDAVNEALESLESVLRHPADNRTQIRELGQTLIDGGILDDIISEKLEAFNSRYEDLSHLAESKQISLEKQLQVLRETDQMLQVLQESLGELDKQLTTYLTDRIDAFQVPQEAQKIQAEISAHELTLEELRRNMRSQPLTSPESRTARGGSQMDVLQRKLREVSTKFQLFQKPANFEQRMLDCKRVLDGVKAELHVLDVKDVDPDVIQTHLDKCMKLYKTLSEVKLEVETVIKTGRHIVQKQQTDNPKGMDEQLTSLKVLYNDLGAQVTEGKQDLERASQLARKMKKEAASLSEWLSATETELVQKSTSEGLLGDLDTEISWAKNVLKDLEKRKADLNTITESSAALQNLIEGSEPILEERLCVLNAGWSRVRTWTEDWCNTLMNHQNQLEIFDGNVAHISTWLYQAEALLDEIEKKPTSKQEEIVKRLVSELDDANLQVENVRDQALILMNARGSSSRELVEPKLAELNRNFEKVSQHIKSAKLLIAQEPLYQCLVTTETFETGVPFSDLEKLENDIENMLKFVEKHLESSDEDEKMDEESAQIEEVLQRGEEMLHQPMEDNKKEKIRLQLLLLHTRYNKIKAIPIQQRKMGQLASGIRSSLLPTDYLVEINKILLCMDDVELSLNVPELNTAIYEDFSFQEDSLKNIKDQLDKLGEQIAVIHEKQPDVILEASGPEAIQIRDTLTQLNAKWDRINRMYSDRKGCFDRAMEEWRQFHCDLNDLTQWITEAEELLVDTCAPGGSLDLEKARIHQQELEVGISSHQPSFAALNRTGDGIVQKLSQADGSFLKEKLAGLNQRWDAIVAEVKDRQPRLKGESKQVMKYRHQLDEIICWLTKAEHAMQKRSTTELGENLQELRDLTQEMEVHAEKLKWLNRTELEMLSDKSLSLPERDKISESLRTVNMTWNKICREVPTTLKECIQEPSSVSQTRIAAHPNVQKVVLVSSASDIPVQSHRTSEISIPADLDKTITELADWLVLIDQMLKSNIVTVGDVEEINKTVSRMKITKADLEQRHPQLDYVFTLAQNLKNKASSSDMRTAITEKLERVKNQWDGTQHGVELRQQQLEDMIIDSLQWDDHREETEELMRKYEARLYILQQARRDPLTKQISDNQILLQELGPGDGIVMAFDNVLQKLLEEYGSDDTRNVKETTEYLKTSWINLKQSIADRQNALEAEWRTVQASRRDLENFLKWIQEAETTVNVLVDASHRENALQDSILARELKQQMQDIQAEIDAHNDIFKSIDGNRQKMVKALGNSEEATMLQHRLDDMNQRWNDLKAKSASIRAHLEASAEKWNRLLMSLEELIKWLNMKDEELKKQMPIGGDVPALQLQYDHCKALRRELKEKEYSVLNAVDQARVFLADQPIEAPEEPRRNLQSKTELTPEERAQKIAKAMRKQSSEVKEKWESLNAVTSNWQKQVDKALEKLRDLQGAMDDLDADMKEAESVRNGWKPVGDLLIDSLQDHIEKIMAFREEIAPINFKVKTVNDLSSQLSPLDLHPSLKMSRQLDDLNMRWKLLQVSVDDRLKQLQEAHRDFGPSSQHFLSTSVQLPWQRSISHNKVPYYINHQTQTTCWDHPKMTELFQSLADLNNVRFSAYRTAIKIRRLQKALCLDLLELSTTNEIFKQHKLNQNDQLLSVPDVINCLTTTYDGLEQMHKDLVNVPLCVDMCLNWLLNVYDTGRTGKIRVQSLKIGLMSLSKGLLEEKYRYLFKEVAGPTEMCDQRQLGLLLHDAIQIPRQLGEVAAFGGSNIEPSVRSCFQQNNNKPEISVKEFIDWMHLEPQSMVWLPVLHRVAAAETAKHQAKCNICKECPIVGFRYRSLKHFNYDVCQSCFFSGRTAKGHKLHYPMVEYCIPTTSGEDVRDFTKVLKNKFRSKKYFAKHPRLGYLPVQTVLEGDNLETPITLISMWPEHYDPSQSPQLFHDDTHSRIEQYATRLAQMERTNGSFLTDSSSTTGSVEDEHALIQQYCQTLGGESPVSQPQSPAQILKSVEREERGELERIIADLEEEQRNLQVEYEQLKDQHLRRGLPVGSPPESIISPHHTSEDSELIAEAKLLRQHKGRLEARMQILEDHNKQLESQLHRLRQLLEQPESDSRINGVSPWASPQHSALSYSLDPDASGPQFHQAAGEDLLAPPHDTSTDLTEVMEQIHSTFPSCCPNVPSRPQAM

As usually defined, the pEC50 is the EC50 on a negative log10 scale, so that one unit is a factor of ten. High values mean a small EC50, low ones a large EC50. With `CCS(=O)(=O)c1ccc2oc(-c3ccc4c(c3)[C@@H](O)[C@H](O)C=C4)nc2c1`, the pEC50 on Utrophin [1] was 5.08; on Utrophin [2] it was 6.92.

On to `CCS(=O)(=O)c1ccc2oc(-c3ccc4c(c3)C=C[C@H](O)[C@H]4O)nc2c1`, for which the pEC50 at Utrophin [1] was less than 5.00; at Utrophin [2], 6.43.

`CCS(=O)(=O)c1ccc2oc(-c3ccc4ccccc4c3)nc2c1` [BMN 195]: the pEC50 at Utrophin [1] was 5.89; on Utrophin [2], 6.96.
